Assay results of several laboratories.
Target: Mitogen-activated protein kinase 14 (MAPK14, Homo sapiens, UniProt Q16539)

SMILES | assay | conditions | endpoint | value
CCCCC(=O)Nc1ccc(-c2ccc3ncn(CCC)c(=O)c3c2)cn1 | binding, competition with immobilised ligand | 0.5 µM | remaining binding | 88%
C=CC(=O)N1CCC([C@@H]2CCNc3c(C(N)=O)c(-c4ccc(Oc5ccccc5)cc4)nn32)CC1 | enzyme activity, inhibitor | 1 µM | inhibition | 1%
N#Cc1ccc(NC(=O)Nc2ccccc2)cc1 | cell-free assay, competition with immobilised ligand | 25 µM | remaining binding | 79%
C1=C/COCc2cc(ccc2OCCN2CCCC2)Nc2nccc(n2)-c2cccc(c2)COC/1 | cell-free assay | 0.1 µM | remaining signal | 89%
CN1CCN(C(=O)c2ccc(NC(=O)Nc3ccc(N(C)c4ccnc(Nc5ccc(CS(C)(=O)=O)cc5)n4)cc3)cc2)CC1 | binding, competition with immobilised ligand | 1 µM | remaining binding | 83%
COc1ccc2oc(-c3ccc4nc(N)oc4c3)c/c(=N\c3ccccc3NC(=O)CCN)c2c1 | binding | 1 µM | remaining binding | 109%
C#Cc1cnc(Nc2ccnc(CO)c2)nc1Nc1ccccc1S(C)(=O)=NC#N (stereo not drawn) | cell-free assay | 1 µM | remaining signal | 91%
CC#CC(=O)N1CCC[C@H]1c1nc(-c2ccc(C(=O)Nc3ccccn3)cc2)c2c(N)nccn12 | enzyme activity, inhibitor | 1 µM | inhibition | 0%
COc1ccc2[nH]c3c4[nH]c5ccc(OC)cc5c4c4c(c3c2c1)C(=O)NC4=O | binding, competition with immobilised ligand | 1 µM | remaining binding | 87%
